EP2 antag: blocks the human prostaglandin E2 receptor EP2. P43116. C6 glioma cells expressing human EP2, cAMP TR-FRET; cells stimulated with saturating PGE2. inhibition, % at 25 µM. actives 0.52% (n = 260,000). AID 1422;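 active = percent inhibition above 40 after rounding to a whole number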;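 note: rat C6 glioma host cells with rolipram phosphodiesterase inhibitor present; the protocol text gives 20 µM as final concentration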
Target sequence (P43116 whole entry, looked up): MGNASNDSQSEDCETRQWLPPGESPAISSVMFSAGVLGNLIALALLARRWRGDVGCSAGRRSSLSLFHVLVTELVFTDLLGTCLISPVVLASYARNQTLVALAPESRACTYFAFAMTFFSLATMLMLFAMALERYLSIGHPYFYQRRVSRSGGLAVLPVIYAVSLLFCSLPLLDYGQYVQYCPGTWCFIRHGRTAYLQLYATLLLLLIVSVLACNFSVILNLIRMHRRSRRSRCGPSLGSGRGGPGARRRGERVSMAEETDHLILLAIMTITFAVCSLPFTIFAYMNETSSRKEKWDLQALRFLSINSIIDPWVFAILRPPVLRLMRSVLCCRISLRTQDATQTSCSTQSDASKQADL
Hsp70 act: transcriptional activators of Hsp70. HeLa Hsp70 promoter luciferase reporter, luminescence; scaled: vehicle 0, proteasome-inhibitor control 100%. activation, % at 10 µM. actives 0.04% (n = 200,000). AID 1203;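 active = activation above the mean across all tested compounds plus 3 SD, cutoff set per campaign, cut at about 5.5% in these data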;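 note: 100% = MG132 at 30 µM as the positive control and 0% = DMSO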
Dynein transport: dynein cargo transport inhibition | actives 0.47% (n = 220,000) | z-score, hits read low | 3617.4 mouse cells, GR-EGFP nuclear translocation imaging; test concentration mostly 20 µM; stimulated with dexamethasone, 1 µM; hits give low values;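 active = plate z-score of nuclear minus cytoplasmic receptor signal below a set negative limit, without overly bright fluorescence or cell loss, cut at about -3.5 in these data, passing the limit was not always enough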;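 note: z-score of nuclear minus cytoplasmic ring GR-EGFP intensity difference per well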
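medium = tetracycline-free induction medium containing charcoal-stripped FBS | probe or stimulus = dexamethasone, 1.0 µM final | timing = 48 h induction, then 1 h compound, then 30 min agonist, 37 °C | detection = automated 10x imaging of fixed Hoechst-stained cells | read-out basis = nuclear versus cytoplasmic GR-EGFP signal, averaged per well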
EP2 modulator: EP2 receptor (human) modulation | P43116 | EP2-expressing cells, cAMP HTRF FRET, PGE2 co-stimulation | induction, % at 25 µM | actives 0.83% (n = 260,000) | AID 940;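 active = compounds whose cAMP rise, as percent of the full-agonist control response, exceeds 60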;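 note: rat C6 glioma line stably carrying human EP2 under a CMV promoter; the protocol text gives 20 µM as final concentration; 100% = response of wells given 1 µM PGE2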
Dynein inh conf: dynein cargo transport inhibition, confirmation. shares compounds with Dynein transport. 3617.4 GR-EGFP nuclear translocation imaging, dexamethasone-induced. calls only at 20 µM. actives 69% (n = 1,000);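 active = inhibition of receptor movement into the nucleus at or above a set limit in both runs, with normal cell brightness and cell count; inconclusive = limit reached in only one run, brightness and count normal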;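 note: dexamethasone at 1 µM final in well for 30 min; nuclear minus cytoplasmic GR-EGFP mean intensity difference in channel 2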
Starred values were filed as active, the others as inactive; i = inactive; ? = inconclusive; nt = no result given; + = active, no number. This is a sample that favours compounds with a hit; in the whole collection about 1.7% have one here.

SMILES | EP2 antag | Hsp70 act | Dynein transport | EP2 modulator | Dynein inh conf
Cc1ccc(OCC(=O)Nc2nccs2)c(C(C)(C)C)c1 | 5.1 | nt | nt | 14.8 | nt
O=[N+]([O-])c1ccc(C=Nc2ccc(Cl)c([N+](=O)[O-])c2)s1 | 5.7 | 0.7 | -5.65* | -27.9 | +
Cc1[nH]nc2c1C(c1cc(Br)ccc1OCc1ccccc1)C(C#N)=C(N)O2 (configuration not stated) | 10.4 | nt | nt | -110.2 | nt
CCCOc1ccc(C2C(C#N)=C(N)Oc3n[nH]c(-c4cc(C)sc4C)c32)cc1OC (configuration not stated) | 12.3 | nt | nt | -4.8 | nt
CCn1c(/C=C\c2ccccc2C)nc2ccccc2c1=O | 8.8 | -0.2 | -0.231 | 15.8 | nt
Cn1c(=O)n(Cc2ccco2)c(=N)c2c3c(sc21)CCC3 | 4.7 | -0.5 | -0.16 | 14.2 | nt
COc1ccc(C(=O)N2C3CCC2CC(O)(c2nccn2C)C3)cc1 (configuration not stated) | nt | nt | nt | 9.6 | nt
COc1ccc(N(CC(=O)N/N=C/c2ccc(OC3CSC3)cc2)S(=O)(=O)c2ccccc2)cc1 | 8.2 | -0.2 | -0.627 | 36.1 | nt
O=C(NCc1cccnc1)/C(=C\c1ccc(-c2ccc(Cl)c(Cl)c2)o1)S(=O)(=O)c1ccccc1 | 1.8 | 0.2 | -4.21* | -48.2 | +
COC(=O)CN1C(=O)COc2ccc(C)cc21 | 6.0 | nt | nt | -17.5 | nt
Cc1cc(C)c(S(=O)(=O)N(Cc2cc3ccc(C)c(C)c3[nH]c2=O)CC2CCCO2)c(C)c1 (configuration not stated) | 7.5 | nt | nt | 25.6 | nt
Cc1nc(SC2CC(=O)N(c3ccccc3)C2=O)n[nH]1 (configuration not stated) | 28.8 | 0.8 | -3.66* | 16.8 | i
N#CC1(C#N)C(c2ccccc2)OC23CCCCC2C1(C#N)C(=N)O3 (configuration not stated) | 1.8 | -0.2 | -4.19* | -7.1 | +
COc1cc(C)c(NC(=S)Nc2ccc(C)c(Cl)c2)cc1OC | 15.3 | -0.4 | -0.67 | -50.1 | nt
COc1ccc(-c2cc(C(F)(F)F)nc(SCC(=O)Nc3ccccc3F)n2)cc1OC | 7.0 | nt | nt | -25.8 | nt
Cc1ccc(-c2nnc(Sc3nc4ccccc4o3)c3ccccc23)cc1 | 3.0 | -0.1 | -4.14* | 12.0 | +
Cc1ccc(C2N3CC4(C)CN2CC(C)(C3)C4)cc1 (configuration not stated) | 11.8 | nt | nt | -10.1 | nt
CCn1c2cc(C)oc2c2cnn(CC(=O)NC(C)c3ccccn3)c(=O)c21 (configuration not stated) | nt | nt | nt | -57.7 | nt
CCn1cc(C(=O)NC2(c3cccc(OC)c3)CCCC2)cn1 | nt | nt | nt | 2.3 | nt
Cc1[nH]n(-c2ncc(-c3ccc(Cl)cc3)s2)c(=O)c1C(c1ccc(Cl)cc1)C(C#N)C#N (configuration not stated) | 20.0 | 0.0 | -3.55* | -72.6 | +
Cc1[nH]c2ccccc2c1/C=N/Nc1ccc([N+](=O)[O-])cc1S(=O)(=O)Nc1ccc(Cl)cc1 | 9.4 | -0.3 | -5.35 | 1.6 | i
CCOc1cc(/C=C2\C(=O)N(Cc3ccco3)C(C)=C2C(=O)OC)ccc1O | 9.1 | 0.0 | -4.35* | 34.9 | +
COc1ccc(CNC(=O)Cn2nnc3ccccc3c2=O)cc1 | 9.7 | nt | -5.26* | 6.6 | i
O=C(NCc1cccnc1)c1ccc(-c2ccc(Cl)cc2)o1 | 13.1 | -0.1 | -0.42 | -41.6 | nt
COc1ccc(NC(=O)c2c(N)no[n+]2[O-])cc1 | 5.6 | -0.2 | 0.478 | -12.1 | nt
SMILES | EP2 antag | Hsp70 act | Dynein transport | EP2 modulator | Dynein inh conf
CCOC(=O)c1c(-c2ccccc2)csc1NC(=O)/C(C#N)=C/c1ccc(O)c(OC)c1 | 8.6 | -0.5 | -4.75* | 27.9 | +
CC(=O)N1/C(=C/c2ccc(N(C)C)cc2)C(=O)c2ccccc21 | 16.6 | 0.0 | -5.77* | -54.4 | +
COc1cccc(C(=O)CSc2nnc3c(C)cc4cc5c(cc4n23)OCCO5)c1 | 16.4 | nt | nt | -4.4 | nt
COc1ccccc1N1C(=O)C=C(Sc2nc(C)cc(C)n2)C1=O | 42.2* | nt | -3.95* | -61.5 | +
Cc1ccc(OCCCn2c(C(C)O)nc3ccccc32)cc1 (configuration not stated) | 7.5 | nt | nt | -23.5 | nt
FC(F)(F)c1ccc(/C=N/NC(=S)NC2CCCCC2)cc1 | 4.1 | -0.3 | 0.0647 | 25.5 | nt
Cc1nn(C)c(C)c1NC(=O)c1ccnn1C | 11.7 | 0.1 | -0.627 | 15.9 | nt
C=C(C)Cn1c(Cc2ccccc2)nc2ccccc21 | 4.6 | nt | nt | 24.9 | nt
N#Cc1c(Cl)c(Cl)c2nnc(-c3ccc(Br)cc3)n2c1Cl | 118.1* | -0.2 | -6.28* | -49.9 | +
Cn1nc([N+](=O)[O-])c(C(C#N)c2nc3ccccc3n2C)c(Cl)c1=O (configuration not stated) | 10.8 | -0.2 | -3.63* | -29.4 | i
CCN(Cc1ccc(OC)c(F)c1)C(=O)CCl | 3.6 | 0.1 | -4.32* | -9.8 | ?
COc1ccc(CC(=O)N[C@H](C)Cn2nnc3ccccc32)cc1 | 4.3 | nt | nt | 2.1 | nt
Nc1ncnc(Sc2ncccn2)c1[N+](=O)[O-] | 12.7 | 0.3 | -5.11* | -30.0 | ?
COCCNC(=O)CSc1nc(-c2ccc(OC)cc2)cc(C(F)(F)F)n1 | 4.0 | nt | nt | -44.8 | nt
N#Cc1nccnc1S(=O)(=O)c1cccs1 | 30.4 | nt | -5.59* | -41.6 | +
CCOc1ccc(C(=O)Nc2ccc(N3CCN(C(=O)c4ccco4)CC3)cc2)cc1 | 11.7 | nt | nt | 36.5 | nt
N#CCCN(C(=O)CCl)c1cccc(Cl)c1 | 3.1 | 0.0 | -3.81* | 18.0 | +
CCOc1cc(C=C(C(=O)OC)C(=O)OC)ccc1OCc1ccc([N+](=O)[O-])cc1 | 16.3 | 0.8 | -5.7* | -33.4 | +
COc1ccc(/C(O)=C2/C(=O)C(=O)N(C)C2c2ccccc2OC)cc1OC (configuration not stated) | 7.1 | nt | nt | 6.9 | nt
CCOC(=O)c1c(C)[nH]c(C)c1C(=O)COC(=O)/C=C/c1cccc(Cl)c1 | 9.5 | -0.2 | 0.939 | -41.2 | nt
C[C@@H](Cn1nnc2ccccc21)NC(=O)c1ccn(C)n1 | 7.6 | nt | nt | -31.3 | nt
CCN(CC)C(=O)Oc1ccc(Cl)c2ccccc12 | 12.7 | 0.2 | -1.56 | -3.4 | nt
COc1ccccc1N1C(=O)CC(Sc2n[nH]c(-c3cccc(C)c3)n2)C1=O (configuration not stated) | 6.1 | -0.3 | -3.61* | 8.1 | +
Nc1c(C(=O)NCc2cccs2)nnn1CC(=O)Nc1cccc(Cl)c1 | 4.4 | -0.1 | -0.24 | -26.4 | nt
COc1ccccc1NC1=C(NC(C)=O)C(=O)c2ccccc2C1=O | 2.3 | -0.4 | -5.07* | -29.6 | ?
CC1CCCCN1CC(=O)Nc1ccc(F)cc1 (configuration not stated) | 11.6 | nt | nt | -24.4 | nt
CN(C)CCN(Cc1ccc(F)c(F)c1)Cc1cccs1 | 11.2 | nt | nt | -62.3 | nt
CCOCCCNc1c(C)c(C)nc2c(-c3cccs3)c(C)nn12 | 5.5 | nt | nt | -7.3 | nt
COc1ccc(CCNC(=O)CSc2nnnn2-c2ccc3c(c2)OCCO3)cc1OC | 14.6 | nt | nt | -64.5 | nt

Compound activity as filed in PubChem.
